{"source": "paper PMC9392492", "about": "(International Journal of Nanomedicine, 2022)", "type_in_all_cases": "in vivo", "key": {"[1]": {"test_system": "hot-plate nociception in mice", "experiment": "Hot plate test", "conditions": "RJ-III 0.2 mg/kg, aspirin 300 mg/kg", "procedure,_shortened": "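Baseline latency (paw lick or jump) on a 53 ± 0.5°C plate was taken three times, 15 min apart. Mice under 5 s or over 30 s were excluded. Fasted ICR mice (n = 10) then received free or SLN-formulated test compound (0.20 mg/kg), aspirin or saline, all i.g. Latency was re-measured at 15 and 45 min, with a 30 s cutoff.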"}, "[2]": {"test_system": "acetic acid-induced writhing in mice", "experiment": "Acetic acid writhing test", "conditions": "i.g.; RJ-III 0.10 mg/kg, aspirin 200 mg/kg", "procedure,_shortened": "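Fasted ICR mice (18–22 g, both sexes), n = 10 per group, received free or SLN-formulated test compound (0.10 mg/kg), aspirin (200 mg/kg) or 0.9% saline, all i.g. Then 0.8% acetic acid (10 mL/kg, i.p.) was injected at 15 or 45 min post-dose, in two separate experiments. Abdominal contortions and hind-paw extensions were counted for 30 min.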"}, "[3]": {"test_system": "formalin-induced nociception in mice", "experiment": "Formalin test", "conditions": "formalin 15 min after i.g. administration; RJ-III 0.10 mg/kg, aspirin 200 mg/kg", "procedure,_shortened": "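Fasted ICR mice, n = 10 per group, were dosed i.g. with free or SLN-formulated test compound (0.10 mg/kg), aspirin (200 mg/kg) or saline. Then 25 μL of 2.5% formalin was injected s.c. into the left hind paw at 15 or 45 min post-dose, in separate experiments. Licking/biting time (s) was scored at 0–5 min (phase I) and 15–30 min (phase II).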"}}}
{"smiles": "CC(=O)Oc1ccccc1C(=O)O", "note": "[aspirin]", "values": [{"measurement": "latency time compared to pretreatment", "setting": "[1]; 15 min after i.g. administration", "result": "increased the latency time"}, {"measurement": "antinociception relative to pretreatment", "setting": "[1]; 45 min after i.g. administration", "result": "no significant analgesic effect"}, {"measurement": "change in number of writhes between 15 and 45 min", "setting": "[2]", "result": "statistically increases"}, {"measurement": "phase I response (licking time) vs normal saline", "setting": "[3]", "result": "no effects"}, {"measurement": "phase II response (licking time) vs normal saline", "setting": "[3]", "result": "suppressed behavioral responses"}]}
